The source of these data is ChEMBL document CHEMBL1154451, “Simple and efficient synthesis of novel glycosyl thiourea derivatives as potential antitumor agents” (Eur J Med Chem, 2008).

Assay [1] in a line: Cytotoxicity against human PG cells after 48 hrs by MTT assay. In kind it is functional, cell-based. The gist of the method:
(§1)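 Tumour cells seeded at 3–5 × 10⁴ cells/mL and cultured 24 h, then medium containing test compound at various concentrations added (plain medium for controls). Exposure 48 h, followed by MTT read-out with absorbance measured at 490 nm. EC50 values reported; compounds tested up to […].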
For orientation: Tetrazolium assays rely on reduction of a dye to a coloured formazan, in cell work by metabolically active cells.

Another assay concerns Bel-7402. Kind of assay: Cytotoxicity against human Bel7402 cells after 48 hrs by MTT assay. In kind it is functional, cell-based. As to conditions: Bel-7402, 48 h. The gist of the method: as §1

pEC50: −log10 of the molar value.

Broadly, the pEC50 is the EC50 on a negative log10 scale, so that one unit is a factor of ten. Low values mean a large EC50, high ones a small EC50. On to `Cc1cn([C@H]2C[C@H](N=[N+]=[N-])[C@@H](CO)O2)c(=O)[nH]c1=O` [ZIDOVUDINE], for which the pEC50 was 6.24 in assay [1] and 5.34 in the assay with Bel-7402.
